The source of these data is ChEMBL document CHEMBL1177719 (J Med Chem, 2010).

The subject of one data set is MCF7. Put plainly: Cellular uptake in human MCF7 cells assessed per millions cells at 50 uM after 24 hrs by LC/MS/MS analysis. The settings on record: mcf7, 24 h. It is filed as ADME, cell-based.
The next data set has as its system RAW264.7. The data set is described as follows: Inhibition of LPS-induced iNOS expression in mouse RAW264.7 cells at 34 uM treated 15 mins before LPS challenge measured after 18 hrs by Western blotting. The class given is functional, cell-based. The gist of the method: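 RAW 264.7 cells pretreated 15 min with compound (34 μM), then LPS 1 μg/mL for 18 h. Lysates (30 μg protein) run on 8% SDS-PAGE and transferred to PVDF. Blocked in 5% milk/TBST, probed for iNOS and COX-2 with HRP secondary, ECL detection, β-actin internal control. Band density relative to LPS-treated control; duplicate experiments.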

A short description of data set [1]: Antioxidant activity assessed as DPPH scavenging activity after 30 mins. It is filed as functional.
Data set [2] can be described thus: Inhibition of TNF-alpha-induced NF-kappaB activity expressed in HEK293 cells after 48 hrs by luciferase reporter gene assay. It is filed as cell-based. The settings on record: HEK293, 48 h.
The subject of another data set is HL-60. Put plainly: Cell cycle arrest in human HL60 cells assessed as accumulation at sub-G1 phase at 34 uM after 24 hrs by flow cytometry. The class given is functional. In a few lines: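 HL-60 cells (2 × 10⁵/well) exposed to samples for 24 h, then stained with NIM-DAPI nuclear isolation medium. Read by flow cytometry under UV excitation; percentage of cells in subG₁ taken from the DNA histogram.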

Data set [3] in a line: Chemical stability assessed as degradation after 24 hrs by LC/MS/MS analysis. The class given is physicochemical. The gist of the method: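 Compound held 24 h at 37 °C in RPMI 1640 culture medium, the medium used for the MCF7 uptake work; remaining amount sampled at 0, 12 and 24 h as % of starting level; three runs.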

The structures appear in SMILES notation. The source made the active and inactive calls. No cut-off for these calls is given here.

On to `O=S(=O)([O-])Oc1cc(/C=C/c2ccc(O)cc2)cc(OS(=O)(=O)[O-])c1.[K+].[K+]`, for which the Drug uptake entry in the data set on MCF7 is reported as “Active”.
Consider `O=S(=O)([O-])Oc1cc(O)cc(/C=C/c2ccc(O)cc2)c1.[K+]`, for which, in the data set on RAW264.7, the inhibition entry is “Active”. Also, in data set [1], the IC50 amounted to 219 µM.
On to `O=S(=O)([O-])Oc1ccc(/C=C/c2cc(O)cc(O)c2)cc1.[K+]`, for which inhibition in data set [2] was half-maximal at 18.2 µM (IC50). Also, in the data set on RAW264.7, the inhibition result is “Active”. In the data set on HL-60, the Activity amounted to 2.22%. The Stability entry in data set [3] was “Stable”.
